Experimental data from ChEMBL document CHEMBL5724801, “EUbOPEN Chemogenomics Library - Multiplex” (2024).
Values joined by “and” are separate entries in the source; they are usually repeats but may differ in a detail not shown here. Equal entries are not always repeated.

Test system: Fibroblast
Test: Multiplex assay against human fibroblast
Assay type: toxicity, cell-based
Outline: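 Tubulin, mitochondrial-mass and membrane-permeability phenotypes are per cents of healthy-nucleus cells. Cells were gated by CellPathfinder machine learning into Hoechst high-intensity objects or normal cells, normal cells into healthy, pyknosed or fragmented nuclei, and pyknosed cells into mitotic or apoptotic. Before that, live cells stained at seeding with Hoechst33342, BioTracker Green Microtubule Cytoskeleton Dye, MitoTracker Red and Annexin V Alexa Fluor 680 were imaged on a CQ1 microscope at 37°C and 5% CO2 after compound addition.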

[1] = 12 h, 1 µM, compound concentration 1 uM
[2] = 12 h, 10 µM, compound concentration 10 uM
[3] = 24 h, 1 µM, compound concentration 1 uM
[4] = 24 h, 10 µM, compound concentration 10 uM
[5] = 48 h, 1 µM, compound concentration 1 uM
[6] = 48 h, 10 µM, compound concentration 10 uM

SMILES: CCCC(CCC)C(=O)O [VALPROIC ACID]
- Population Apoptotic (%) [1]: 42% and 57%
- Population Fragmented Nuclei (%) [1]: 13% and 20%
- Population Healthy Nuclei (%) [1]: 65% and 47%
- Population Hoechst High Intensity Objects (%) [1]: 3% and 8%
- Population Membrane Permeable-Phenotype (%) [1]: 2% and 10%
- Population Mitotic Cells (%) [1]: 57% and 42%
- Population Normal (%) [1]: 96% and 91%
- Population Pyknosed Nuclei (%) [1]: 21% and 31%
- Population Tubulin-Different-Phenotype (%) [1]: 27% and 49%
- Population Apoptotic (%) [2]: 30% and 43%
- Population Fragmented Nuclei (%) [2]: 29% and 16%
- Population Healthy Nuclei (%) [2]: 60% and 53%
- Population Hoechst High Intensity Objects (%) [2]: 4% and 2%
- Population Membrane Permeable-Phenotype (%) [2]: 1% and 4%
- Population Mitochondria Different-Phenotype (%) [2]: 3% and 8%
- Population Mitotic Cells (%) [2]: 70% and 56%
- Population Normal (%) [2]: 95% and 97%
- Population Tubulin-Different-Phenotype (%) [2]: 16% and 41%
- Population Apoptotic (%) [3]: 42% and 48%
- Population Fragmented Nuclei (%) [3]: 11% and 22%
- Population Healthy Nuclei (%) [3]: 69% and 53%
- Population Hoechst High Intensity Objects (%) [3]: 5% and 7%
- Population Membrane Permeable-Phenotype (%) [3]: 1% and 3%
- Population Mitochondria Different-Phenotype (%) [3]: 2% and 7%
- Population Mitotic Cells (%) [3]: 57% and 51%
- Population Normal (%) [3]: 95% and 92%
- Population Pyknosed Nuclei (%) [3]: 19% and 24%
- Population Tubulin-Different-Phenotype (%) [3]: 22% and 54%
- Population Apoptotic (%) [4]: 50% and 38%
- Population Fragmented Nuclei (%) [4]: 27% and 30%
- Population Healthy Nuclei (%) [4]: 66% and 46%
- Population Hoechst High Intensity Objects (%) [4]: 6% and 3%
- Population Membrane Permeable-Phenotype (%) [4]: 0% and 5%
- Population Mitochondria Different-Phenotype (%) [4]: 1% and 4%
- Population Mitotic Cells (%) [4]: 50% and 61%
- Population Normal (%) [4]: 93% and 96%
- Population Tubulin-Different-Phenotype (%) [4]: 21% and 41%
- Population Apoptotic (%) [5]: 55% and 48%
- Population Fragmented Nuclei (%) [5]: 18% and 36%
- Population Healthy Nuclei (%) [5]: 66% and 44%
- Population Hoechst High Intensity Objects (%) [5]: 7%
- Population Membrane Permeable-Phenotype (%) [5]: 0% and 4%
- Population Mitochondria Different-Phenotype (%) [5]: 1% and 7%
- Population Mitotic Cells (%) [5]: 44% and 51%
- Population Normal (%) [5]: 92%
- Population Pyknosed Nuclei (%) [5]: 14% and 19%
- Population Tubulin-Different-Phenotype (%) [5]: 19% and 55%
- Population Apoptotic (%) [6]: 60%
- Population Fragmented Nuclei (%) [6]: 30% and 33%
- Population Healthy Nuclei (%) [6]: 60% and 51%
- Population Hoechst High Intensity Objects (%) [6]: 1% and 5%
- Population Membrane Permeable-Phenotype (%) [6]: 0% and 6%
- Population Mitochondria Different-Phenotype (%) [6]: 1% and 5%
- Population Mitotic Cells (%) [6]: 40% and 39%
- Population Normal (%) [6]: 98% and 94%
- Population Pyknosed Nuclei (%) [6]: 8% and 15%
- Population Tubulin-Different-Phenotype (%) [6]: 18% and 46%

SMILES: FC(F)(F)c1ccccc1-c1cc(C(F)(F)F)c2[nH]c(C3=NOC4(CCCCC4)C3)nc2c1
- Population Apoptotic (%) [1]: 11.43% and 13.33%
- Population Fragmented Nuclei (%) [1]: 11.76% and 2.87%
- Population Healthy Nuclei (%) [1]: 56.56% and 79.89%
- Population Hoechst High Intensity Objects (%) [1]: 0%
- Population Membrane Permeable-Phenotype (%) [1]: 8% and 4.32%
- Population Mitochondria Different-Phenotype (%) [1]: 4.8% and 10.07%
- Population Mitotic Cells (%) [1]: 88.57% and 86.67%
- Population Normal (%) [1]: 100%
- Population Pyknosed Nuclei (%) [1]: 31.67% and 17.24%
- Population Tubulin-Different-Phenotype (%) [1]: 12.8% and 20.14%
- Total Cell Count [1]: 221 and 174
- Population Apoptotic (%) [2]: 7.62% and 14.29%
- Population Fragmented Nuclei (%) [2]: 10% and 8.05%
- Population Healthy Nuclei (%) [2]: 42.27% and 63.79%
- Population Hoechst High Intensity Objects (%) [2]: 0%
- Population Membrane Permeable-Phenotype (%) [2]: 12.9% and 5.41%
- Population Mitochondria Different-Phenotype (%) [2]: 19.35% and 15.32%
- Population Mitotic Cells (%) [2]: 92.38% and 85.71%
- Population Normal (%) [2]: 100%
- Population Pyknosed Nuclei (%) [2]: 47.73% and 28.16%
- Population Tubulin-Different-Phenotype (%) [2]: 30.11% and 51.35%
- Total Cell Count [2]: 220 and 174
- Population Apoptotic (%) [3]: 10.91% and 15.62%
- Population Fragmented Nuclei (%) [3]: 8.06% and 4.79%
- Population Healthy Nuclei (%) [3]: 69.76% and 78.19%
- Population Hoechst High Intensity Objects (%) [3]: 0%
- Population Membrane Permeable-Phenotype (%) [3]: 3.47% and 3.4%
- Population Mitochondria Different-Phenotype (%) [3]: 7.51% and 4.08%
- Population Mitotic Cells (%) [3]: 89.09% and 84.38%
- Population Normal (%) [3]: 100%
- Population Pyknosed Nuclei (%) [3]: 22.18% and 17.02%
- Population Tubulin-Different-Phenotype (%) [3]: 17.92% and 18.37%
- Total Cell Count [3]: 248 and 188
- Population Apoptotic (%) [4]: 13% and 17.86%
- Population Fragmented Nuclei (%) [4]: 7.66% and 9.09%
- Population Healthy Nuclei (%) [4]: 44.5% and 60.96%
- Population Hoechst High Intensity Objects (%) [4]: 0%
- Population Membrane Permeable-Phenotype (%) [4]: 7.53% and 4.39%
- Population Mitochondria Different-Phenotype (%) [4]: 25.81% and 29.82%
- Population Mitotic Cells (%) [4]: 87% and 82.14%
- Population Normal (%) [4]: 100%
- Population Pyknosed Nuclei (%) [4]: 47.85% and 29.95%
- Population Tubulin-Different-Phenotype (%) [4]: 69.89% and 65.79%
- Total Cell Count [4]: 209 and 187
- Population Apoptotic (%) [5]: 20.83% and 16.67%
- Population Fragmented Nuclei (%) [5]: 8.37% and 6.59%
- Population Healthy Nuclei (%) [5]: 82.51% and 86.81%
- Population Hoechst High Intensity Objects (%) [5]: 0%
- Population Membrane Permeable-Phenotype (%) [5]: 1.38% and 1.27%
- Population Mitochondria Different-Phenotype (%) [5]: 10.14% and 2.53%
- Population Mitotic Cells (%) [5]: 79.17% and 83.33%
- Population Normal (%) [5]: 100%
- Population Pyknosed Nuclei (%) [5]: 9.13% and 6.59%
- Population Tubulin-Different-Phenotype (%) [5]: 7.83% and 18.99%
- Total Cell Count [5]: 263 and 182
- Population Fragmented Nuclei (%) [6]: 9.33% and 11.92%
- Population Healthy Nuclei (%) [6]: 78.22% and 73.06%
- Population Hoechst High Intensity Objects (%) [6]: 0%
- Population Membrane Permeable-Phenotype (%) [6]: 0.57% and 4.26%
- Population Mitochondria Different-Phenotype (%) [6]: 13.64% and 7.8%
- Population Mitotic Cells (%) [6]: 96.43% and 55.17%
- Population Normal (%) [6]: 100%
- Population Pyknosed Nuclei (%) [6]: 12.44% and 15.03%
- Population Tubulin-Different-Phenotype (%) [6]: 38.64% and 60.99%
- Total Cell Count [6]: 225 and 193
